Data as given in ChEMBL document CHEMBL1140840, “New insight for fluoroquinophenoxazine derivatives as possibly new potent topoisomerase I inhibitor” (Bioorg Med Chem Lett, 2008).
pIC50: −log10 of the molar value.

How the values were obtained:
[1] = molecular target: DNA topoisomerase 2-alpha (Homo sapiens) (UniProt P11388); assay: Inhibition of human topoisomerase 2alpha assessed as relaxation of supercoiled DNA pBR322 at 10 uM relative to etoposide
Summary of the method: (§1)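 Human topo IIα (2 units) with 200 ng supercoiled pBR322 in 10 mM Tris-HCl pH 7.9, 50 mM NaCl, 5 mM MgCl2, 1 mM EDTA, 1 mM ATP, 15 µg/mL BSA, 30 min at 30 °C. Compounds at 2 or 10 µM, from 20 mM DMSO stocks. Stopped with EDTA. Products on 1% agarose, stained with ethidium bromide. Supercoiled DNA quantified under UV.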

[2] = species: Bos taurus; assay: Inhibition of calf thymus topoisomerase 1 assessed as relaxation of supercoiled DNA pBR322 at 2 uM relative to camptothecin
[3] = system: MDA-MB-231; assay: Cytotoxicity against human MDA-MB-231 cells; format: functional, cell-based
Summary of the method: (§2)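 Cells seeded at 2–4 × 10⁴ per well, grown overnight in medium with 10% FBS at 37 °C under 5% CO₂. On day 2 the medium was replaced with medium holding graded compound concentrations. Absorbance was read at 450 nm. IC50 came from a four-parameter logistic fit. Mean ± SD of three experiments, each in triplicate.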

[4] = system: HL-60; assay: Cytotoxicity against human HL60 cells; format: functional, cell-based; summary of the method: as §2
[5] = molecular target: DNA topoisomerase 2-alpha (Homo sapiens) (UniProt P11388); assay: Inhibition of human topoisomerase 2alpha assessed as relaxation of supercoiled DNA pBR322 at 2 uM relative to etoposide; summary of the method: as §1
[6] = system: HeLa; assay: Cytotoxicity against human HeLa cells; format: functional, cell-based; summary of the method: as §2
[7] = system: HCT-116; assay: Cytotoxicity against human HCT116 cells; format: functional, cell-based; summary of the method: as §2
[8] = system: DU-145; assay: Cytotoxicity against human DU145 cells; format: functional, cell-based; summary of the method: as §2
[9] = species: Bos taurus; assay: Inhibition of calf thymus topoisomerase 1 assessed as relaxation of supercoiled DNA pBR322 at 20 uM relative to camptothecin

Sequence of DNA topoisomerase 2-alpha (Homo sapiens) (P11388 whole entry): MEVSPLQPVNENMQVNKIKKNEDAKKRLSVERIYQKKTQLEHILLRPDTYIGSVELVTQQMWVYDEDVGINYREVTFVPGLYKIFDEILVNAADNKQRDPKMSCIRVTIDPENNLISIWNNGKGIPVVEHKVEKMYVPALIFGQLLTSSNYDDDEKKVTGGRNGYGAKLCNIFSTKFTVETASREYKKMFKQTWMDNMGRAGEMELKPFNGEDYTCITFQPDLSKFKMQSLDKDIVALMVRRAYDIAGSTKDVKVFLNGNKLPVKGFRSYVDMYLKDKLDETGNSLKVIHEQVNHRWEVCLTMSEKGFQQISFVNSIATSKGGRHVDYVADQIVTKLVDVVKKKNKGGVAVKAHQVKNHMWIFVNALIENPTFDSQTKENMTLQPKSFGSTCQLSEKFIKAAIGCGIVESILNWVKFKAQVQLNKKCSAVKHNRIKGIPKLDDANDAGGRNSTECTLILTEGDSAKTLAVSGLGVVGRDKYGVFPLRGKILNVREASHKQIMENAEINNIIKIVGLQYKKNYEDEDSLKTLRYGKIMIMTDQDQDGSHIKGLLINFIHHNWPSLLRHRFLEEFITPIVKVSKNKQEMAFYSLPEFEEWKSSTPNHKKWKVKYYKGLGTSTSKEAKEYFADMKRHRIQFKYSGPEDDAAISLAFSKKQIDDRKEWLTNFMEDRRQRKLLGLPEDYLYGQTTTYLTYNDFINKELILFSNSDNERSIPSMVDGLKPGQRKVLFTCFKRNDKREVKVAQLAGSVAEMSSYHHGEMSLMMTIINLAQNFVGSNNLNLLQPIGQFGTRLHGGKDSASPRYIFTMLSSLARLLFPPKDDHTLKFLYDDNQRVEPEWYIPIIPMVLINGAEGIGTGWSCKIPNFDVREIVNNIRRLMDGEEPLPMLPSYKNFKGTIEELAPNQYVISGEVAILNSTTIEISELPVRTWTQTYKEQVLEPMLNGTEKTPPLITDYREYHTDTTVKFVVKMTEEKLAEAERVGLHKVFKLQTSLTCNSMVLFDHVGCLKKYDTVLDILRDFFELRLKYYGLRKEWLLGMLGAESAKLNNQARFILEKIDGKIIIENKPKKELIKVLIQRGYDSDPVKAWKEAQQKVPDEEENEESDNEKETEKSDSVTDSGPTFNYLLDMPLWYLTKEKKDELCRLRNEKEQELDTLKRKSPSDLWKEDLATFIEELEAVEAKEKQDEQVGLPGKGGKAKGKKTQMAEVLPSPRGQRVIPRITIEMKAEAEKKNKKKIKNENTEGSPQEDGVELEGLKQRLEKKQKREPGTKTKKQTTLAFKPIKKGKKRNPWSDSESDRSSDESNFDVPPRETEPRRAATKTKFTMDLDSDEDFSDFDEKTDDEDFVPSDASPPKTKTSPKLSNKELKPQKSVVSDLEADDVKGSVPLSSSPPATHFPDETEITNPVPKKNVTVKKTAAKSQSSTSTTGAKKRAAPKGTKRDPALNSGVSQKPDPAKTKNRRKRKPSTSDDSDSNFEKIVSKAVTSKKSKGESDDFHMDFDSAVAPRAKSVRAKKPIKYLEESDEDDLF

Row | Structure (SMILES) | inhibition [1] [%] | inhibition [2] [%] | pIC50 [3] | pIC50 [4] | inhibition [5] [%] | pIC50 [6] | pIC50 [7] | pIC50 [8] | inhibition [9] [%]
1 | O=C(O)c1cn2c3c(c(F)c(F)cc3c1=O)Oc1ccccc1-2 | 82.4 | 53.5 | < 4.30 | < 4.30 | 0.5 | < 4.30 | 5.20 | < 4.30 | 96.6
2 | N[C@H]1CCN(c2c(F)cc3c(=O)c(C(=O)O)cn4c3c2Oc2ccc(Cl)cc2-4)C1 | 88.6 | 87.9 | 4.71 | 5.79 | 89 | 5.70 | 5.59 | 4.75 | 86.1
3 | COc1cc([C@@H]2c3cc4c(cc3[C@@H](O[C@@H]3O[C@@H]5CO[C@@H](C)O[C@H]5[C@H](O)[C@H]3O)[C@H]3COC(=O)[C@H]23)OCO4)cc(OC)c1O [ETOPOSIDE] | 40.9 |  | 4.79 | 5.84 | 0.7 | 4.74 | 4.82 | 4.53 | 
4 | N[C@H]1CCN(c2c(F)cc3c(=O)c(C(=O)O)cn4c3c2Oc2nc(O)ncc2-4)C1 | 28.8 | 32.4 | < 4.30 | < 4.30 | 0 | < 4.30 | < 4.30 | < 4.30 | 0
5 | N[C@H]1CCN(c2c(F)cc3c(=O)c(C(=O)O)cn4c3c2Oc2ccccc2-4)C1 | 89.4 | 88.9 | 5.36 | 5.62 | 89.1 | 5.63 | 6.06 | 5.74 | 90.2
6 | CC[C@@]1(O)C(=O)OCc2c1cc1n(c2=O)Cc2cc3ccccc3nc2-1 [CAMPTOTHECIN] |  | 63.3 | 5.38 | 7.89 |  | 5.97 | 6.00 | 5.49 | 84.1
7 | N[C@H]1CCN(c2c(F)cc3c(=O)c(C(=O)O)cn4c3c2Sc2ccccc2-4)C1 | 91.7 | 45.1 | 4.72 | 4.94 | 57 | 5.29 | 5.62 | 4.71 | 97.2
8 | N[C@H]1CCN(c2c(F)cc3c(=O)c(C(=O)O)cn4c3c2Oc2ccc([N+](=O)[O-])cc2-4)C1 | 91.6 | 65.7 | 4.70 | 5.00 | 26 | 4.75 | 5.13 | 4.86 | 95.3
9 | N[C@H]1CCN(c2c(F)cc3c(=O)c(C(=O)O)cn4c3c2Oc2cc(S(=O)(=O)O)c3ccccc3c2-4)C1 | 24.7 | 39.1 | < 4.30 | < 4.30 | 1.9 | < 4.30 | < 4.30 | < 4.30 | 25
10 | COc1cccc2c1C(=O)c1c(O)c3c(c(O)c1C2=O)C[C@@](O)(C(=O)CO)C[C@@H]3O[C@H]1C[C@H](N)[C@H](O)[C@H](C)O1 [DOXORUBICIN] |  |  | 5.86 | 6.14 |  | 5.51 | 5.96 | 5.80 | 
